In ChEMBL document CHEMBL4350955, “Novel Chemical Series of 5-Lipoxygenase-Activating Protein Inhibitors for Treatment of Coronary Artery Disease” (J Med Chem, 2019):
≈ marks a conversion by molar mass, not a printed value. Calls of active or inactive are those of the source. No cut-off for these calls is given here.

Key:
[1] = target: T1, Arachidonate 5-lipoxygenase-activating protein (Homo sapiens) (UniProt P20292); assay: (§1) Inhibition of FLAP in human whole blood assessed as reduction in calcium ionophore-stimulated LTB4 production preincubated for 4 hrs followed by calcium ionophore stimulation and measured after 20 mins by EIA; assay type: tissue-based
T1 sequence (whole entry): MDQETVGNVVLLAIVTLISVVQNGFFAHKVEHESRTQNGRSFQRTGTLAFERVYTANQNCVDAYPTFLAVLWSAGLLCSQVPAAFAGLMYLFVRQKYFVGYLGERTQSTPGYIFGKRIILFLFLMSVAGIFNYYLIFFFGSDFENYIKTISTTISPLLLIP

[2] = target: T2, Arachidonate 5-lipoxygenase-activating protein (Homo sapiens, UniProt P20292); assay: as §1; assay type: tissue-based
T2 sequence (P20292 whole entry): T1 sequence (whole entry)

[3] = Apparent permeability across apical to basolateral side in human Caco2 cells; settings: Caco-2
hERG (KCNH2) = hERG (KCNH2) (Homo sapiens, UniProt Q12809); assay: Inhibition of human ERG at 10 uM high-throughput electrophysiology assay relative to control
physchem = settings: phosphate buffer, pH 7.4
Cytochrome P450 1A2 = Cytochrome P450 1A2 (Homo sapiens, UniProt P05177); assay: Inhibition of recombinant human CYP1A2 assessed as maximum reduction in metabolite formation using coumarin based substrate by fluorescence assay; assay type: ADME
[4] = Distribution coefficient between octanol and sodium phosphate buffer, logD of the compound in pH 7.4 buffer by LC-MS/MS-based shake flask method
[5] = target: T2, Arachidonate 5-lipoxygenase-activating protein; assay: Inhibition of [3H]MK0591 binding to human FLAP expressed in […] cell membranes measured after 60 to 80 mins by scintillation counting method
[6] = Intrinsic clearance in cryopreserved human hepatocytes assessed as per million cells at 1 uM measured up to 60 mins by LC-MS/MS analysis; assay type: ADME, cell-based, Hepatocyte; settings: read-out: CLH
Homo sapiens = assay: Suppression of calcium ionophore-stimulated LTB4 production in CAD patient whole blood at 100 mg administered daily during phase 2 study for 12 weeks by ELISA relative to baseline; assay type: functional
[7] = Chemical stability of the compound; assay type: physicochemical
[8] = target: Voltage-gated inwardly rectifying potassium channel KCNH2 (Homo sapiens, UniProt Q12809); assay: Inhibition of human ERG by high-throughput electrophysiology assay
[9] = Inhibition of phospholipidosis in rat H42EC3 cells assessed as reduction in NBD-PE accumulation by SYTOX orange staining-based high content imaging analysis; assay type: cell-based
[10] = Inhibition of FLAP in Beagle dog whole blood assessed as reduction in calcium ionophore-stimulated LTB4 production preincubated for 30 mins followed by calcium ionophore stimulation and measured after 20 mins by EIA; assay type: tissue-based; settings: Canis lupus familiaris
HepG2 = assay: Induction of mitochondrial impairment in human HepG2 cells incubated for 24 hrs by CellTiter-Glo Luminescent Cell Viability Assay; assay type: cell-based; settings: hepg2, 24 h
Bile salt export pump = Bile salt export pump (Homo sapiens, UniProt O95342); assay: Inhibition of recombinant human BSEP expressed in baculovirus infected Sf21 insect cell vesicles assessed as reduction in NBD-taurocholate uptake by fluorescence assay; assay type: ADME
[11] = target: Prostaglandin G/H synthase 1 (Homo sapiens, UniProt P23219); assay: Inhibition of COX-1 in human whole blood assessed as reduction in calcium ionophore-stimulated thromboxane B2 production preincubated for 30 mins followed by calcium ionophore stimulation and measured after 20 mins by EIA; assay type: tissue-based
[12] = target: Potassium voltage-gated channel subfamily E member 1 (Homo sapiens, UniProt P15382); assay: Inhibition of human IKs by IonWork electrophysiology method
[13] = Metabolic stability in human hepatocytes assessed as parent compound remaining; assay type: ADME, cell-based, Hepatocyte
[14] = Ratio of drug level in blood to plasma in human at 10 uM incubated for 30 mins by LC-MS/MS analysis; assay type: ADME, cell-free
[15] = Selectivity ratio of inhibition of COX-2 in human whole blood to Inhibition of 5-lipoxygenase (unknown origin)
L5178Y = assay: Genotoxicity in mouse L5178Y cells by micronucleus Assay; assay type: toxicity, cell-based
[16] = target: Aryl hydrocarbon receptor (Homo sapiens, UniProt P35869); assay: Agonist activity at AhR in human HepG2 cells assessed as induction of CYP1A1 activity at 0.001 to 30 uM measured after 24 hrs by immunocytochemistry analysis; assay type: ADME, cell-based; settings: hepg2, 24 h
[17] = Half-life in po or iv dosed Sprague-Dawley rat; assay type: ADME, organism-based; settings: in vivo
[18] = target: Kv channel-interacting protein 2/Potassium voltage-gated channel subfamily D member 3 (Homo sapiens, UniProt Q9UK17+Q9NS61); assay: Inhibition of human Kv4.3/KChIP2 by Ion-work electrophysiology assay; assay type: protein-complex assay
[19] = Selectivity ratio of inhibition of COX-1 in human whole blood to Inhibition of 5-lipoxygenase (unknown origin)
[20] = Protein binding in human plasma assessed as unbound fraction by LC-MS based equilibrium dialysis analysis; assay type: ADME, cell-free
[21] = target: Polyunsaturated fatty acid 5-lipoxygenase (Homo sapiens, UniProt P09917); assay: Inhibition of 5-lipoxygenase (unknown origin)
[22] = target: Potassium voltage-gated channel subfamily A member 5 (Homo sapiens, UniProt P22460); assay: Inhibition of human Kv1.5 by Ion-work electrophysiology assay
[23] = target: Prostaglandin G/H synthase 2 (Homo sapiens, UniProt P35354); assay: Inhibition of COX-2 in human whole blood assessed as reduction in LPS-stimulated prostaglandin E2 production preincubated for 15 mins followed by LPS stimulation and measured after overnight incubation by EIA; assay type: tissue-based
[24] = target: Polyunsaturated fatty acid lipoxygenase ALOX12 (Homo sapiens, UniProt P18054); assay: Inhibition of 12-lipoxygenase (unknown origin)
[25] = Oral bioavailability in Beagle dog at 0.1 to 1 umol/kg administered twice daily via gavage for 3 days and measured up to 79 hrs; assay type: ADME, organism-based, Canis lupus familiaris; settings: in vivo
[26] = target: Polyunsaturated fatty acid lipoxygenase ALOX15 (Homo sapiens, UniProt P16050); assay: Inhibition of 15-lipoxygenase (unknown origin)
[27] = Half-life in Beagle dog at 0.004 to 0.1 umol/kg, iv or 0.1 to 1 umol/kg, po via gavage measured up to 79 hrs; assay type: ADME, organism-based, Canis lupus familiaris; settings: in vivo
[28] = Bioavailability in po dosed Sprague-Dawley rat; assay type: ADME, organism-based; settings: in vivo
[29] = Volume of distribution in Beagle dog at 0.004 to 0.1 umol/kg, iv or 0.1 to 1 umol/kg, po via gavage measured up to 79 hrs; assay type: ADME, organism-based, Canis lupus familiaris; settings: in vivo
[30] = Genotoxicity in Salmonella typhimurium by Ames test; assay type: toxicity; settings: salmonella enterica subsp. enterica serovar typhimurium
Summary of the method: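 Two-strain Salmonella Ames test, with and without metabolic activation by rat liver S9 fraction; applied to amino pyrazole building blocks present in the series.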

Canis familiaris = organism: Canis familiaris; assay: Ex vivo inhibition of FLAP in Beagle dog assessed as reduction in ionophore-stimulated LTB4 production by EIA; assay type: functional, organism-based; settings: Canis lupus familiaris
[31] = Clearance in Beagle dog at 0.004 to 0.1 umol/kg, iv or 0.1 to 1 umol/kg, po via gavage measured up to 79 hrs; assay type: ADME, organism-based, Canis lupus familiaris; settings: in vivo
[32] = Clearance in po or iv dosed Sprague-Dawley rat; assay type: ADME, organism-based; settings: in vivo
[33] = Drug absorption in Beagle dog at 0.004 to 0.1 umol/kg, iv or 0.1 to 1 umol/kg, po via gavage measured up to 79 hrs; assay type: ADME, organism-based, Canis lupus familiaris; settings: in vivo
[34] = Protein binding in Sprague-Dawley rat plasma assessed as unbound fraction by LC-MS based equilibrium dialysis analysis; assay type: ADME, cell-free
[35] = target: Sodium channel protein type 5 subunit alpha (Homo sapiens, UniProt Q14524); assay: Inhibition of human NaV1.5 by Ion-work electrophysiology assay
[36] = target: Voltage-dependent T-type calcium channel subunit alpha-1H (Homo sapiens) (UniProt O95180); assay: Inhibition of human Cav3.2 by Ion-work electrophysiology assay
CYP450 = CYP450 (Homo sapiens, UniProt P04798+P05177+P05181+P08684+P10632+P10635+P11509+P11712+P13584+P20813+P20815+P20853+P24462+P24903+P33260+P33261+P51589+P78329+P98187+Q02928+Q08477+Q16678+Q16696+Q5TCH4+Q6VVX0+Q7Z449+Q8TAV3+Q96SQ9+Q9HB55); assay: Inhibition of CYP450 assessed as maximum reduction in metabolite formation using coumarin based substrate by fluorescence assay; assay type: ADME, protein assay; settings: probe coumarin based substrate
[37] = Cytotoxicity against human THLE cells incubated for 24 hrs by MTS assay; assay type: cell-based
[38] = target: Potassium/sodium hyperpolarization-activated cyclic nucleotide-gated channel 4 (Homo sapiens, UniProt Q9Y3Q4); assay: Inhibition of human HCN4 by Ion-work electrophysiology assay
[39] = target: ATP-binding cassette sub-family C member 2 (Rattus norvegicus, UniProt Q63120); assay: Inhibition of Sprague-Dawley rat Mrp2 expressed in baculovirus infected Sf21 insect cell vesicles assessed as reduction in CDF uptake by fluorescence assay
[40] = target: T1, Arachidonate 5-lipoxygenase-activating protein (Homo sapiens); assay: (§2) Inhibition of FLAP in human whole blood assessed as reduction in calcium ionophore-stimulated LTB4 production preincubated for 30 mins followed by calcium ionophore stimulation and measured after 20 mins by EIA; assay type: tissue-based
[41] = target: T2, Arachidonate 5-lipoxygenase-activating protein; assay: as §2; assay type: tissue-based
[42] = Volume of distribution at steady state in po or iv dosed Sprague-Dawley rat; assay type: ADME, organism-based; settings: in vivo, read-out: Vdss

Sequence of Potassium voltage-gated channel subfamily A member 5 (P22460 whole entry): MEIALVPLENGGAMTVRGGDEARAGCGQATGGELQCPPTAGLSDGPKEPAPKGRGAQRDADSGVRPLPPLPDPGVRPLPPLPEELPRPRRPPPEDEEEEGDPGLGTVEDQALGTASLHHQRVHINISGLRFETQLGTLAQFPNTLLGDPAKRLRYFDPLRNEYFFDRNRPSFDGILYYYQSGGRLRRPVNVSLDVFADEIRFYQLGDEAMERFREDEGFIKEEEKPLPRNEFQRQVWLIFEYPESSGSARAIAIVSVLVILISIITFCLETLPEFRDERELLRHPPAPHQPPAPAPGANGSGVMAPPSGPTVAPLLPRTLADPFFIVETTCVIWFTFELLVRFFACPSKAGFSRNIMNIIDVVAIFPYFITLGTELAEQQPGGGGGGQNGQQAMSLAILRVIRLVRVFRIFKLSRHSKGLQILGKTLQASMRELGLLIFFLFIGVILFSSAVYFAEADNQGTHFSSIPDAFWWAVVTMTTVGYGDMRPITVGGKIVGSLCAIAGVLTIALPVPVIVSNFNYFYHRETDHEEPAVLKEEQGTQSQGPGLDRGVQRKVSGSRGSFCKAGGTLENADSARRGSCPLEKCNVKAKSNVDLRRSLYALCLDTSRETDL
Sequence of Bile salt export pump (O95342 whole entry): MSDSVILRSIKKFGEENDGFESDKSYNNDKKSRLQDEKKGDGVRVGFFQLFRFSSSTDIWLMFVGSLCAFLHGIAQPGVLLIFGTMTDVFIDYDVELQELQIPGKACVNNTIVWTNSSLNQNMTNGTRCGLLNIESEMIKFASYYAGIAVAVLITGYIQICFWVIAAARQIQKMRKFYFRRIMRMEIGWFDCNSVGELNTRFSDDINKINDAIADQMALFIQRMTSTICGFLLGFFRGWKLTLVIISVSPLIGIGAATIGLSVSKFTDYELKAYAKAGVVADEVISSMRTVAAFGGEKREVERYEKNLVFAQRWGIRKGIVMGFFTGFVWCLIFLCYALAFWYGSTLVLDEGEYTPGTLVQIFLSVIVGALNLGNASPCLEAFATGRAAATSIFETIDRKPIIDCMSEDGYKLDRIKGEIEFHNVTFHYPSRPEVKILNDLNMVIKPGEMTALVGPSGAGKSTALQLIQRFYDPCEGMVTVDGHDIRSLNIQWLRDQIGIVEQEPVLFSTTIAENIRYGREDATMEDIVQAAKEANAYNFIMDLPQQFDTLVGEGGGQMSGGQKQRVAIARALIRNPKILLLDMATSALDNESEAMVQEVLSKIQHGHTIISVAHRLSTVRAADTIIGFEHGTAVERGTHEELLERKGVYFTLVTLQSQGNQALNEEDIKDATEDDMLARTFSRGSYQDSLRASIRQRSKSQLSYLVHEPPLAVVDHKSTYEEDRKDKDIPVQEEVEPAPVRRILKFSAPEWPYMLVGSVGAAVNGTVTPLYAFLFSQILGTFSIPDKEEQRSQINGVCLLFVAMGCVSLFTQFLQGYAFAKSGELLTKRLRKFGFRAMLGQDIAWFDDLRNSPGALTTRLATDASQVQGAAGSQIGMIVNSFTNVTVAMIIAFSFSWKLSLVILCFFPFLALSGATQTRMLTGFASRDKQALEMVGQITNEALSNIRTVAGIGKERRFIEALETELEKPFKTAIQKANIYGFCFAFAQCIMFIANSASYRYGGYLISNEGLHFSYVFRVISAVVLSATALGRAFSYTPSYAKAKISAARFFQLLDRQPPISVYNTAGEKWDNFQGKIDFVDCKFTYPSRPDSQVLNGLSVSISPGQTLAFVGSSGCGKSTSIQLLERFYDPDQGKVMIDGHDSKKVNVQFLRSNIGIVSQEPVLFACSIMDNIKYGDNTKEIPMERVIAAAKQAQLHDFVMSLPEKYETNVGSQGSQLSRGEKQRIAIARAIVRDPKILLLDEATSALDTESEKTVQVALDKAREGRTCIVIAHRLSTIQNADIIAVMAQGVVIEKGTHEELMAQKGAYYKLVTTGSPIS
Sequence of Potassium/sodium hyperpolarization-activated cyclic nucleotide-gated channel 4 (Q9Y3Q4 whole entry): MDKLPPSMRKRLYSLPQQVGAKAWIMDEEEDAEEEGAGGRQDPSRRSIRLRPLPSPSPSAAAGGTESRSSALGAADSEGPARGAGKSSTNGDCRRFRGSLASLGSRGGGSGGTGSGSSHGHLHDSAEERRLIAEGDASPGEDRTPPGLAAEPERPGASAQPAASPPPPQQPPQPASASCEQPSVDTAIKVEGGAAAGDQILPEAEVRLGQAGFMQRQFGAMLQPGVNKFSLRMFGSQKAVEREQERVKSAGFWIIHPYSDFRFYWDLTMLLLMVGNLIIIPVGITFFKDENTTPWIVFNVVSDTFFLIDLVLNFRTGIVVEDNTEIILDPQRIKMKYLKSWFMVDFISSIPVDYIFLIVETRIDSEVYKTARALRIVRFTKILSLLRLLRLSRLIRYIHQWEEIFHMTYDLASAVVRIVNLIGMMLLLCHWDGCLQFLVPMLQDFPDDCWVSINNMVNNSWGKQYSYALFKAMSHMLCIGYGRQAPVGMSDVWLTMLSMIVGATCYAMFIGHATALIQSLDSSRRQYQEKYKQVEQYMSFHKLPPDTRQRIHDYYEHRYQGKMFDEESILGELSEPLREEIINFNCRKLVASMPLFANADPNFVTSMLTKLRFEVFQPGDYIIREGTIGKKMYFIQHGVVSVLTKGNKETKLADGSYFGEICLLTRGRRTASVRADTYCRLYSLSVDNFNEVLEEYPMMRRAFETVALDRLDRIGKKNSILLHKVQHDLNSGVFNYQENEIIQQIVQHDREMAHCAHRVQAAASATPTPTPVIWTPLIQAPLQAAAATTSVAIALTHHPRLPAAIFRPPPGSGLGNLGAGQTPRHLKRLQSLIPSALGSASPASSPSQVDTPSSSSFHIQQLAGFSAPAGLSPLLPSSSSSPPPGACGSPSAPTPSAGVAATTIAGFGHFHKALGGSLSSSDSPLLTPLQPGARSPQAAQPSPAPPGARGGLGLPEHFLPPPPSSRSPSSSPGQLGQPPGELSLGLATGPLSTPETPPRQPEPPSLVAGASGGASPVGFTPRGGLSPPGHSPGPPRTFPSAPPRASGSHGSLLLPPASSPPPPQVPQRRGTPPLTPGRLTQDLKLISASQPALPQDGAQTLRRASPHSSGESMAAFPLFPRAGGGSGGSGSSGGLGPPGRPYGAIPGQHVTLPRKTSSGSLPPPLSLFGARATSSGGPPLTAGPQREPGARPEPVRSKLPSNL
Sequence of Prostaglandin G/H synthase 1 (P23219 whole entry): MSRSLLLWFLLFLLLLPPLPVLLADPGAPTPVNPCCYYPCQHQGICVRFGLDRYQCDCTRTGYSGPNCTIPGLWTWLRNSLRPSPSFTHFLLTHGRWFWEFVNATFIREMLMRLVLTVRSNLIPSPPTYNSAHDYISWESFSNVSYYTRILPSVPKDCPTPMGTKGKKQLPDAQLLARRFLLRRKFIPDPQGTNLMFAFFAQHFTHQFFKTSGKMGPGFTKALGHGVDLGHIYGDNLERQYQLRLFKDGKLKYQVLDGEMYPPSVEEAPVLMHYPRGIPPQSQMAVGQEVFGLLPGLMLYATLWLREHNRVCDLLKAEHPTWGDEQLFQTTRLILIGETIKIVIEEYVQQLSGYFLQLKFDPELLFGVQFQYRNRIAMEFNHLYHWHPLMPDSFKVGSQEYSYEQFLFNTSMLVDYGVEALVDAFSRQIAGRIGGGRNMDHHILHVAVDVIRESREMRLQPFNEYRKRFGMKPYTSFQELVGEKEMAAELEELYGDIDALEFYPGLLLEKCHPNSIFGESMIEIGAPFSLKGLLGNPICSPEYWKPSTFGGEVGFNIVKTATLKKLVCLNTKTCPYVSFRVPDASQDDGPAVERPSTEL
Sequence of Cytochrome P450 1A2 (P05177 whole entry): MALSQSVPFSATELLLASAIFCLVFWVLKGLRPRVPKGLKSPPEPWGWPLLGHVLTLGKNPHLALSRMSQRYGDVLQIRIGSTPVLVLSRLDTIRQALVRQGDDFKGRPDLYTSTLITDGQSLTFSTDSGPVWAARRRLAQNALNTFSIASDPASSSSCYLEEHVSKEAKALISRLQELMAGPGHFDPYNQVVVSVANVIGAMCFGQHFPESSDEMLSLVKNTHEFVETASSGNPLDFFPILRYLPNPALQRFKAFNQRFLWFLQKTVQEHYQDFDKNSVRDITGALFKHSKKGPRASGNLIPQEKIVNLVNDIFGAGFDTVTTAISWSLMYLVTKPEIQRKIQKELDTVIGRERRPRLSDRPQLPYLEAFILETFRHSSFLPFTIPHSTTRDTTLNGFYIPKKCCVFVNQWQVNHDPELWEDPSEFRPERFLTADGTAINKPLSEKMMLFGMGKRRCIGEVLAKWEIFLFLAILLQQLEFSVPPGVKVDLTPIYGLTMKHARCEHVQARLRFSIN
Sequence of Prostaglandin G/H synthase 2 (P35354 whole entry): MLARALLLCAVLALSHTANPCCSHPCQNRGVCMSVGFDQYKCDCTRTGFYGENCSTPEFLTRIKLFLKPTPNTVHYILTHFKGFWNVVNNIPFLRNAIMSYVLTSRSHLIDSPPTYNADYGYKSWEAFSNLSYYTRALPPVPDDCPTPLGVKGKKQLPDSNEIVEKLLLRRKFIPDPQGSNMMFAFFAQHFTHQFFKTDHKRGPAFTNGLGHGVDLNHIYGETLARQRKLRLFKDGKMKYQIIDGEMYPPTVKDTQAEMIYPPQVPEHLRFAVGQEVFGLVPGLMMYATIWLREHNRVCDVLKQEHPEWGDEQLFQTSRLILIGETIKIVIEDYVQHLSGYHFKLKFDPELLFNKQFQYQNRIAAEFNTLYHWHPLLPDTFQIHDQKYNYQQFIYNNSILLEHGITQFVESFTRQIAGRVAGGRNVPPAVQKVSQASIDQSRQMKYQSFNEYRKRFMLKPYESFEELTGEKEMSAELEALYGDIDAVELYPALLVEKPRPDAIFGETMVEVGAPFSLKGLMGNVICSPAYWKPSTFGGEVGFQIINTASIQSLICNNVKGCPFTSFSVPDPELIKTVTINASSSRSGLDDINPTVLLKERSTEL

CC(C)(O)CNC(=O)c1cnc(NC(=O)[C@@H]2CCCC[C@H]2C(=O)c2ccc(-c3cc[nH]n3)cc2)cn1 (racemic)
fpIC50 [1]: 8.3 | IC50 [2]: 100 nM | Papp A→B [3]: 3 ×10⁻⁶ cm/s | inhibition at 10 µM (hERG (KCNH2)): 22% | solubility at 24 h (physchem): 111 µM (≈ 54.5 µg/mL) | IC50 (Cytochrome P450 1A2): 10000 nM | logD [4]: 3.2 | IC50 [5]: 15.8 nM | hepatocyte CLint at 1 µM [6]: 4 µL/min/1e6 cells

C[C@H](C#Cc1ccc(Cc2ccc(F)cc2)s1)N(O)C(N)=O [ATRELEUTON]
inhibition (INH) (Homo sapiens): 80%

Cn1cc(NC(=O)[C@@H]2CCCC[C@H]2C(=O)c2ccc(-c3ccn[nH]3)cc2)c(OC(F)F)n1
Stability [7]: Unstable | logD [4]: 3

Cc1cc(-c2ccc(C(=O)[C@@H]3CCCC[C@H]3C(=O)Nc3cn(C)nc3C)cc2)n[nH]1
IC50 [8]: > 100000 nM | EC50 [9]: 32000 nM | IC50 [10]: 28 nM | Activity (HepG2): Non-Toxic | IC50 (Bile salt export pump): 120000 nM | inhibition (INH) [11]: Not Active | inhibition (INH) [12]: Not Active | Stability [13]: 72% | Papp A→B [3]: 20 ×10⁻⁶ cm/s | blood plasma ratio at 0.5 h, 10 µM [14]: 0.74 | Selectivity ratio [15]: >= 100 | Activity (L5178Y): Non-Toxic | Activity [16]: Not Active | half-life [17]: 4.5 h | inhibition (INH) [18]: Not Active | Selectivity ratio [19]: >= 100 | fraction unbound [20]: 0.11 | inhibition (INH) [21]: Not Active | inhibition (INH) [22]: Not Active | inhibition (INH) [23]: Not Active | inhibition (INH) [24]: Not Active | bioavailability [25]: 51% | inhibition (INH) [26]: Not Active | half-life [27]: 3.4 h | bioavailability [28]: 47% | Vd [29]: 0.98 L/kg | solubility at 24 h (physchem): 225 µM (≈ 91.2 µg/mL) | Activity [30]: Non-Toxic | logD [4]: 3 | IC50 (Canis familiaris): 34 nM | inhibition (Canis familiaris): Dose-dependent effect | clearance [31]: 3.33 mL/min/kg | clearance [32]: 6 mL/min/kg | ka [33]: 5.3 h⁻¹ | IC50 [5]: 63.1 nM | fraction unbound [34]: 0.043 | inhibition (INH) [35]: Not Active | inhibition [36]: inactive | IC50 (CYP450): > 25100 nM | Activity [37]: Non-Toxic | inhibition (INH) [38]: Not Active | inhibition (INH) [39]: Not Active | fpIC50 [40]: 8.1 | IC50 [41]: 63.1 nM | hepatocyte CLint at 1 µM [6]: 4 µL/min/1e6 cells | Vd [42]: 0.83 L/kg
